The values that follow come from publication PMC2646257 (Journal of medicinal chemistry, 2009).

The structures appear in SMILES notation. Values joined by “and” are separate entries in the source; they are usually repeats but may differ in a detail not shown here. Equal values may be shown once. Read-outs that look alike come from different tables or passages of the source.

The conditions of series [1]: mouse; cited from earlier work.
Series [2] is described as follows: Stability in sodium phosphate buffer. Type of series: physicochemical. The settings on record: sodium phosphate buffer (0.15 M, pH 7.4), room temperature. In a few lines:
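Radioligand was incubated in 0.15 M sodium phosphate buffer, pH 7.4, at room temperature for 2 h and analysed by HPLC.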

Series [3] can be described thus: Radiochemical stability of formulated radioligand. The settings on record: formulated [^18F]9. Type of series: physicochemical.
Series [4] can be described thus: Plasma free fraction, monkey. Type of series: in vitro ADME. The settings on record: two monkeys, one value each (n = 9 and n = 3). In a few lines:
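Radioligand was added to plasma and placed on a centrifugal ultrafiltration unit. The unit was spun at 5000g, and all filter-unit components were counted for radioactivity to derive free fraction.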

For series [5], the system named is PBR. Nature of the series: PET imaging in monkeys. The class given is in vivo, rhesus monkey. The settings on record: monkey. In a few lines: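 Male rhesus monkeys (11–15 kg) received an i.v. bolus of radioligand (2.76–5.80 mCi; 0.068–0.276 μg/kg) and were scanned up to 300 min. In pre-block, PBR ligand (3 mg/kg i.v.) was given 24 min before radioligand and imaging ran 120 min. In displacement, one monkey received 1.28 mCi, then 3 mg/kg i.v. at 60 min, with 240 min scanning. Uptake was given as %SUV. Images were co-registered with T1 1.5-T MRI.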

Series [6] can be described thus: Emergence of radiometabolites in monkey plasma in vivo. Also noted: species or system rhesus monkey. The procedure, abridged: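 Three male rhesus monkeys (11–15 kg) received i.v. bolus radioligand during four PET scans: three baseline and one pre-block (PBR ligand 3 mg/kg i.v., 24 min before). Arterial blood was drawn periodically from the femoral artery into heparin tubes and centrifuged. Plasma (1 mL) was mixed with acetonitrile (1.5 mL) and centrifuged. Supernatant was analysed by radio-HPLC for % parent and radiometabolites. Plasma concentration was expressed as %SUV.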

The nature of series [7]: Stability to rat brain homogenate in vitro. The settings on record: 37 °C, up to 60 min. Type of series: in vitro ADME. In a few lines: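 Excised rat brain (1.70 g) was homogenized in 3 mL saline, spiked with 5 μCi radioligand and incubated at 37 °C. Aliquots (n = 6) were taken periodically up to 60 min into acetonitrile, centrifuged and analysed by radio-HPLC for % parent and radiometabolites. A second brain, homogenized in saline/acetonitrile before spiking, served as reference.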

The nature of series [8]: Emergence of radiometabolites in rat plasma, brain and urine in vivo. The procedure, abridged: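 Four rats (277–623 g) were kept under 1.5% isoflurane in oxygen at 37 °C. Two received NCA radioligand i.v. (0.812 or 1.32 mCi; >1.39 Ci/μmol) and were killed at 30 or 95 min. Two received carrier-added radioligand (0.86 or 0.89 mCi; ~0.13 Ci/μmol; saline with 10% ethanol, 5% Tween 80), had 5 mL saline i.p. 30 min before, and were killed at 60 min with urine collected. Plasma was deproteinized. Brain was homogenized on ice in saline/acetonitrile plus water and centrifuged. Analysis was by radio-HPLC.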

The format of series [9] is in vitro ADME, rat. The settings on record: 30 min.
Series [10] in a line: LC-MS-MS search for metabolites in rat brain, urine and plasma in vivo. In a few lines:
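Three rats under 1.5% isoflurane received non-radioactive test compound (2.26 ± 0.76 mg) via the penile vein over 9 min, in 0.9 mL saline with 10% ethanol and Cremophor EL or Tween 80. Urethras were clamped; saline 0.1 mL was given i.v. every 30 min. Blood and urine were taken at 60 or 115 min. Brain was homogenized twice in acetonitrile/water and spun at 10,000g for 10 min. Plasma was deproteinized with acetonitrile. Samples were stored at −70 °C and analysed by LC-MS-MS.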

For series [11], the system named is PBR. Particulars: cited from earlier work.
[12] abbreviates: two rats, carrier-added, 60 min.

In the case of `COc1ccc(OC[18F])c(CN(C(C)=O)c2cc(F)ccc2Oc2ccccc2)c1` [[^18F]4], the defluorination result in series [1] was “rapidly defluorinated”.
With `COc1ccc(OC)c(CN(C(=O)C[18F])c2ccccc2Oc2ccccc2)c1` [[^18F]9, [^18F]N-fluoroacetyl-N-(2,5-dimethoxybenzyl)-2-phenoxyaniline], in series [2], the “time stable in buffer” value was more than 2 h. In [3], the time radiochemically stable is listed as “at least 4 h”. The “plasma free fraction (fP)” value in [4] is 3.5 ± 0.2% and 1.34 ± 0.1%. Also, the “defluorination (uptake of radioactivity into skull)” value with PBR [5] (PET images 60-120 min) is given as “does not defluorinate significantly”. In the series on PBR [5] (choroid plexus of fourth ventricle, baseline, n = 4), this molecule registered a maximal brain uptake of 371 ± 89 % SUV. For the same molecule, the “proportion of brain radioactivity displaced” value in the series with PBR [5] (choroid plexus, 1 (3 mg/kg i.v.) given 60 min after [^18F]9) is on record as “up to 90%”. In series [6] (baseline, the one monkey also studied with pre-block), the “time for radiometabolite to reach half of plasma radioactivity” value was found to be 24 min. For the same molecule, in series [6] (monkey plasma, all samples except one), the “minor radiometabolite, share of total plasma radioactivity” value is listed as not above 4%. Further, the “peak plasma concentration of unchanged [^18F]9, pre-block versus baseline” value in series [6] (monkey, %SUV, same monkey) is given as approximately 18 fold. For the same molecule, in series [6] (monkey, baseline experiments, n = 3), the “time at which plasma is composed equally of radiometabolite and [^18F]9” value is listed as 31.1 ± 14.7 min. For the same molecule, the “time at which plasma is composed equally of radiometabolite and [^18F]9” value in [6] (monkey, pre-block with 1 (3 mg/kg i.v.), 3 mg/kg) is 4.0 min and 4 min. In addition, the “minor radiometabolite, share of total plasma radioactivity” value in series [6] (one monkey, one plasma sample at 60 min after injection) was 8%. The “unchanged radioligand after incubation” value in series [7] is more than 99.2%. Moreover, in series [8] (rat, NCA, mass dose 0.85 μg/kg, 30 min, n = 2), the “[^18F]9 as share of plasma radioactivity” value turned out to be 12.5%. Moreover, in series [8] (second rat, NCA, mass dose 3.78 μg/kg), the “minor radiometabolite, share of total radioactivity” value is less than 5%. In series [8] (setting [12]), the “minor radiometabolite, share of brain radioactivity” value is listed as less than 5%; the “minor radiometabolite, share of plasma radioactivity” value is on record as less than 3%; the “minor radiometabolite, share of urine radioactivity” value came out at 9.9 ± 2.2%.
Turning to `O=C(C[18F])Nc1ccccc1Oc1ccccc1` [[^18F]11, [^18F]2-fluoro-N-(2-phenoxyphenyl)acetamide], the “conversion into polar radiometabolite(s)” value in series [9] (rat brain homogenate) and in series [9] (rat whole blood) was more than 99.9% throughout.
With `COc1ccc(OC)c(CN(C(=O)CF)c2ccccc2Oc2ccccc2)c1` [compound 9, N-Fluoroacetyl-N-(2,5-dimethoxybenzyl)-2-phenoxyaniline], in [10], the “unchanged 9 in urine by LC-MS-MS” value is on record as “not detected”. The “unchanged 9 in brain and plasma by LC-MS-MS” value in series [10] (sampled at 115 min after administration) is “detected”. Also, the “selectivity for PBR” value with PBR [11] is listed as “selective for PBR”.
